Experiments:
[1] = tested on: Mycobacterium tuberculosis; experiment: Binding affinity to Mycobacterium tuberculosis CitA R153ZM mutant expressed in Escherichia coli cells assessed as change in melting temperature by thermal shift assay
Procedure, shortened: (§1)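 Thermal shift used 25 μM purified protein in 50 mM Tris pH 8.0 with 2 mM ligand (sodium pyruvate, OAA, or both), plus Protein Thermal Shift dye at 2X final. ΔTm was taken from the melt-curve derivative relative to protein without ligand.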

[2] = tested on: Mycobacterium tuberculosis; experiment: Binding affinity to Mycobacterium tuberculosis CitA R149E mutant expressed in Escherichia coli cells assessed as change in melting temperature by thermal shift assay; procedure, shortened: as §1
[3] = tested on: Mycobacterium tuberculosis; experiment: Binding affinity to Mycobacterium tuberculosis CitA R149E mutant expressed in Escherichia coli cells assessed as change in melting temperature in presence of oxaloacetate by thermal shift assay; procedure, shortened: as §1
[4] = tested on: Mycobacterium tuberculosis; experiment: Binding affinity to Mycobacterium tuberculosis CitA R153ZM mutant expressed in Escherichia coli cells assessed as change in melting temperature in presence of oxaloacetate by thermal shift assay; procedure, shortened: as §1
[5] = tested on: Mycobacterium tuberculosis; experiment: Binding affinity to Mycobacterium tuberculosis CitA R153M mutant expressed in Escherichia coli cells assessed as Kcat/Km by Michaelis-Menten analysis
Procedure, shortened: (§2)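 His-tagged CitA (wild type or variant) was expressed in E. coli, purified by cobalt affinity and size exclusion, then dialysed against 20 mM Tris pH 8.0. Activity was measured by DTNB (300 μM) thiol detection of released CoA at 412 nm, with OAA and AcCoA substrates and 10 nM enzyme, in 50 mM Tris pH 8.0 at 25 °C. A no-enzyme control was run. Triplicate runs were fitted to Michaelis–Menten.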

[6] = tested on: Mycobacterium tuberculosis; experiment: Binding affinity to Mycobacterium tuberculosis CitA R149E mutant expressed in Escherichia coli cells assessed as apparent Km by Michaelis-Menten analysis; procedure, shortened: as §2
[7] = tested on: Mycobacterium tuberculosis; experiment: Binding affinity to Mycobacterium tuberculosis CitA R153ZM mutant expressed in Escherichia coli cells assessed as change in melting temperature in presence of pyruvate by thermal shift assay; procedure, shortened: as §1
[8] = tested on: Mycobacterium tuberculosis; experiment: Binding affinity to Mycobacterium tuberculosis CitA R149E mutant expressed in Escherichia coli cells assessed as Kcat/Km by Michaelis-Menten analysis; procedure, shortened: as §2
[9] = tested on: Mycobacterium tuberculosis; experiment: Binding affinity to Mycobacterium tuberculosis CitA R149E mutant expressed in Escherichia coli cells assessed as Vmax by Michaelis-Menten analysis; procedure, shortened: as §2
[10] = tested on: Mycobacterium tuberculosis; experiment: Binding affinity to Mycobacterium tuberculosis CitA R149E mutant expressed in Escherichia coli cells assessed as catalytic constant by Michaelis-Menten analysis; procedure, shortened: as §2
[11] = tested on: Mycobacterium tuberculosis; experiment: Binding affinity to Mycobacterium tuberculosis CitA R153M mutant expressed in Escherichia coli cells assessed as apparent Km by Michaelis-Menten analysis; procedure, shortened: as §2
[12] = tested on: Mycobacterium tuberculosis; experiment: Binding affinity to Mycobacterium tuberculosis CitA R153M mutant expressed in Escherichia coli cells assessed as catalytic constant by Michaelis-Menten analysis; procedure, shortened: as §2
[13] = tested on: Mycobacterium tuberculosis; experiment: Binding affinity to Mycobacterium tuberculosis CitA R153M mutant expressed in Escherichia coli cells assessed as Vmax by Michaelis-Menten analysis; procedure, shortened: as §2
[14] = tested on: Mycobacterium tuberculosis; experiment: Binding affinity to Mycobacterium tuberculosis CitA R149E mutant expressed in Escherichia coli cells assessed as change in melting temperature in presence of pyruvate by thermal shift assay; procedure, shortened: as §1

Row | Structure (SMILES) | ΔTm [1] | ΔTm [2] | ΔTm [3] | ΔTm [4] | kcat/Km [5] | Km [6] | ΔTm [7] | kcat/Km [8] | Vmax [9] | kcat [10] | Km [11] | kcat [12] | Vmax [13] | ΔTm [14]
1 | CC(=O)C(=O)O | 0.51 °C | 0.47 °C | 10.7 °C | 14.3 °C | – | – | – | – | – | – | – | – | – | –
2 | O=C(O)CC(=O)C(=O)O | 14.3 °C | 10.8 °C | – | – | 63 min⁻¹ µM⁻¹ | 11.7 µM | 14.3 °C | 24 min⁻¹ µM⁻¹ | 2.8 µM/min | 281 min⁻¹ | 3.2 µM | 198 min⁻¹ | 2 µM/min | 10.7 °C

Reference: ChEMBL document CHEMBL5257161, “Mycobacterium tuberculosis CitA activity is modulated by cysteine oxidation and pyruvate binding” (RSC Med Chem, 2023)
